Bioassay records deposited in PubChem BioAssay by Broad Institute.
SR-BI uptake up: SR-BI HDL lipid transfer activation; CHO ldlA[mSR-BI] cells, DiI-HDL uptake fluorescence, 3 h; 100 = double the neutral-control signal; activation, % at 12.5 µM; hit rate 0.096% among 320,000;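 active = mean replicate activation of at least 60% and every replicate at or above 60%; inconclusive = mean or all-replicate condition met, but not both; inactive = mean below 60% and not all replicates reaching 60%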;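 note: 0% = median plate neutral-control signal and 100% = twice that signal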
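material = CHO ldlA[mSR-BI] cells | medium = Ham's F12 with 0.5% BSA, HEPES 25 mM, pH 7.4 | reagent = fluorescent DiI-HDL, 10 µg/mL final | compound dosing = single-point compound dose | incubation = 3 h, 37 °C | measured by = bottom-read fluorescence, 550/595 nm | measure = HDL uptake via cellular fluorescence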
dFosB act: activators of mouse delta FosB homodimer. P13346. purified delta FosB, TAMRA-CDK5 oligo fluorescence polarization; percent of positive-control signal above neutral wells. activation, % at 25 µM. hit rate 0.99% among 340,000. AID 493131;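 active = mean activation above about 17%, with every replicate also reaching it, limit read from the data, passing the limit was not always enough; inconclusive = only one of the two conditions met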
SR-BI DiI inh: inhibitors of mouse SR-BI mediated HDL lipid uptake | ldlA[mSR-BI] CHO cells, DiI-HDL uptake fluorescence, 3 h | AID 488896 | Q61009 | inhibition, % at 12.5 µM | hit rate 0.96% among 320,000;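 active = mean replicate inhibition of at least 70% and a set share of replicates each scoring 70 or more; inconclusive = meets just one of the two criteria; inactive = fails both criteria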;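 note: 0% = median of neutral control wells and 100% = median of positive control wells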
CDK5 inh: CDK5/p35 (human) kinase inhibition; Recombinant CDK5/p35, ADP-Glo luminescence, 60 min; hit rate 0.01% among 330,000; inhibition, % at 10 µM; Q00535+Q15078; AID 488839;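 active = highest replicate inhibition of at least 50% and at least 75% of replicates reaching 50%; inconclusive = only one of the two criteria met; inactive = both criteria failed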;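 note: plate controls were DMSO neutral control for no effect and GW8510 at 10 µM for full effect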
Target sequence (Q00535 whole entry, looked up): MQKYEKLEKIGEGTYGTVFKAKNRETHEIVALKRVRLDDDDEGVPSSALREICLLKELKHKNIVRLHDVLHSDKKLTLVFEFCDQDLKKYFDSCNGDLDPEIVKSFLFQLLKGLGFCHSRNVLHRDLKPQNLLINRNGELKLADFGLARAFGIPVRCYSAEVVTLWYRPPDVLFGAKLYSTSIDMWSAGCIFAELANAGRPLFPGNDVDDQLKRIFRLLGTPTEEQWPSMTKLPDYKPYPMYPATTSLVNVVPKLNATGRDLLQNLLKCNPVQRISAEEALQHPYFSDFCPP
Target sequence (Q15078 whole entry, looked up): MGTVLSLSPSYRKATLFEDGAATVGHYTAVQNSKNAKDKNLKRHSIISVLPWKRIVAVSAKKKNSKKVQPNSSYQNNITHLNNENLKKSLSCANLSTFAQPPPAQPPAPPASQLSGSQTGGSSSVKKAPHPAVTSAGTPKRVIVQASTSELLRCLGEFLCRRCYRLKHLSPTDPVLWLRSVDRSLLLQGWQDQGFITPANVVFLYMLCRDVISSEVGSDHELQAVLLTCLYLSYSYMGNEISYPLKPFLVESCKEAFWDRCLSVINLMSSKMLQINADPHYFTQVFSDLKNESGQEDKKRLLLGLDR
DiI quencher: quenches DiI-HDL fluorescence, an SR-BI assay artifact; cell-free DiI-HDL fluorescence quenching, 30 min; hit rate 20% among 470; shares compounds with SR-BI DiI inh; AC50, µM (series often up to 35 µM), for the others: at the top dose activity change, negative = quenching;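 active = quenching, a falling signal, with AC50 below a set limit tied to the top valid dose, actives reach about 32 µM in these data; inconclusive = no clear call, values can overlap the other calls; inactive = rising signal, and the rest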
An asterisk follows results filed as active; i = inactive; u = inconclusive; x = no result shown. Shown are actives, neighbours in structure and some others; about 2% of the full set was active somewhere.

SMILES | SR-BI uptake up | dFosB act | SR-BI DiI inh | CDK5 inh | others
CC[n+]1c(/C=C/c2ccc(N(C)C)cc2)ccc2ccccc21 | -8 | 53* | 8 | 9
COc1ccccc1-n1cnc2cc(NCc3ccco3)ccc21 | -76 | -4 | 76* | 0 | DiI quencher=-19%
CCc1ccccc1Nc1nn2c(=O)c3ccc(C(=O)NCc4ccccn4)cc3nc2s1 | -5 | -11 | 5 | x
CCOc1ccc(-c2nnc3ccc(SCC(=O)Nc4nc5ccccc5s4)nn23)cc1 | 3 | -4 | -3 | -7
CC(C)=CCc1c2c(c3occ(-c4ccc(O)c(O)c4)c(=O)c3c1O)C=CC(C)(C)O2 | -131 | -21 | 131* | 4 | DiI quencher=0.81µM*
O=S(=O)(Nc1ccc2c(c1)nc1n2CCN(Cc2ccccc2)C1)c1ccc(F)cc1 | 2 | -1 | -2 | 0
CCC(O)C1CCN(C(=O)c2cc(COc3ccc(F)cc3F)on2)CC1 (stereo not drawn) | -7 | 1 | 7 | 1
CCOC(=O)C1(Cc2ccccc2)CCN(Cc2ccc3cc(NC(C)=O)ccc3n2)CC1 | -7 | -9 | 7 | 0
CCCc1cc(=O)oc2cc(C)cc(OCC(=O)NCc3ccncc3)c12 | -3 | -12 | 3 | x
O=C(OCCNc1ncc(C(F)(F)F)cc1Cl)c1ccc(S(=O)(=O)N2CCOCC2)cc1 | -81 | -2 | 81* | 0 | DiI quencher=1%
CCOc1ccc(CCNC(=O)C2CC(=O)N(c3ccccc3OCC)C2)cc1OCC (stereo not drawn) | -79 | 2 | 79* | 0 | DiI quencher=-1%
N#Cc1cnc(NCc2ccc(Cl)cc2Cl)nc1 | -10 | 4 | 10 | -2
CS(=O)(=O)c1sc2nc(-c3cccs3)cc(-c3ccccc3)c2c1N | -66 | -28 | 66 | 1
CC(=O)c1ccc(NC(=O)CSc2nc(N3CCOCC3)nc(N3CCOCC3)n2)cc1 | 12 | -10 | -12 | 1
O=C(NC(=S)Nc1nc(-c2ccccc2)cs1)c1ccco1 | -3 | -4 | 8 | 0
O=C(C1=COCCO1)N(Cc1nnc(-c2ccccc2Cl)o1)C1CC1 | -75 | -1 | u | 0 | DiI quencher=-3%
Cc1ccc2c(c1)C(=O)C(=O)N2CC(=O)Nc1ccc(N2CCOCC2)cc1 | -4 | 1 | 4 | 0 | DiI quencher=-11%
O=C1[C@@H]2Cc3c([nH]c4ccccc34)C(c3cccc([N+](=O)[O-])c3)N2C(=O)CN1C1CCN(Cc2ccccc2)CC1 (stereo partly drawn) | -62 | 82* | 62 | 1
CCc1nc(N2CCN(C(=S)NCCCOC)CC2)c2c3c(sc2n1)CCCC3 | -88 | -8 | 88* | -4 | DiI quencher=0%
COc1ccccc1NC(=O)Cn1nnc(C(=O)NCc2ccc3c(c2)OCO3)c1N | -3 | u | 3 | 0
Cc1ccc(CNC(=O)C2CCCN2S(=O)(=O)c2ccc(Cl)cc2)cc1 (stereo not drawn) | 17 | -8 | -17 | 2
COc1cc(NC(=O)c2ccccc2)c(OC)cc1Cl | -86 | 2 | 86* | -2
Cc1ccc(-c2sc(-c3ccccc3)nc2CC(=O)Nc2ccccc2F)cc1 | -77 | -2 | 77* | -1 | DiI quencher=5%
COc1ccc(C)cc1NC(=O)C(=O)c1cn(CC(=O)N2CCCC2)c2ccccc12 | -77 | -4 | u | -1
CC1Cc2ccccc2N1CC(=O)Nc1ccc(N2CCOCC2)cc1 (stereo not drawn) | -83 | -10 | 83* | 1 | DiI quencher=-19%
SMILES | SR-BI uptake up | dFosB act | SR-BI DiI inh | CDK5 inh | others
COc1ccc(NC(=O)CN2CCN(c3c(C)cccc3C)CC2)cc1 | -18 | -12 | 18 | -1
Cc1ccc(NC(=O)NC2CC(=O)N(c3ccc4c(c3)OCCO4)C2)cc1F (stereo not drawn) | -18 | 4 | 18 | -1
COc1cc(/C=N/Nc2nnc3c(n2)[nH]c2ccccc23)ccc1O | 13 | -10 | -13 | 1
Clc1ccc(-c2cc(-c3nnc4n3CCCCC4)c3ccccc3n2)cc1 | -83 | -14 | 83* | -1 | DiI quencher=1%
O=C(O)c1ccc(Cn2cnc3scc(-c4ccccc4)c3c2=O)cc1 | 12 | -6 | -12 | 0
O=C(Nc1ccc(N2CCOCC2)cc1)c1cc2c(s1)CCCC2 | -100 | -7 | 100* | -1 | DiI quencher=16µM*
COc1ccc(NCC(=O)N/N=C/c2cc([N+](=O)[O-])ccc2N2CCCC2)cc1 | -86 | -6 | 86* | 0
Cc1ccc(C)c(NC(=O)c2ccc3c(c2)N(Cc2ccc(F)cc2)C(=O)CS3=O)c1 (stereo not drawn) | 7 | -12 | -7 | 1 | DiI quencher=-3%
O=C(O)CC1(CC(=O)NCc2ccncc2)CCCCC1 | 39 | 3 | -39 | -1
Oc1csc(Cc2nc(-c3ccc4ccccc4c3)cs2)n1 | -70 | -5 | u | -1 | DiI quencher=16µM*
O=C(Cc1cccs1)NCCSc1c(-c2ccc(Cl)cc2)[nH]c2ccccc12 | -70 | 6 | u | -1 | DiI quencher=-17%
Cc1ccc(NC(=O)CSCC(=O)Nc2cc(S(=O)(=O)N3CCOCC3)ccc2OC(C)C)cc1 | 14 | -5 | -14 | -3
CC(=O)NC(Cc1ccc(F)cc1)C(=O)NC1CCN(C(=O)Nc2ccccc2C)CC1 (stereo not drawn) | 5 | -12 | -5 | 1
COC(=O)c1cc2c(n1S(=O)(=O)c1ccc(C)cc1)C(=O)C(=O)c1[nH]cc(C(=O)OCc3ccccc3)c1-2 | -88 | -14 | 88* | 0
C/C(=N\Nc1ccc([N+](=O)[O-])cc1)c1ccc(O)cc1 | -74 | -5 | 74* | 1
CCOc1cc(C2NC(=O)NC(C)=C2C(=O)OCC2CCCCC2)ccc1O (stereo not drawn) | 0 | -18 | 0 | 4
CC(=O)Nc1c(I)c(C(=O)N[C@H]2C(O)O[C@H](CO)[C@@H](O)[C@@H]2O)c(I)c(N(C)C(C)=O)c1I (stereo partly drawn) | 1 | 6 | -1 | -1 | DiI quencher=-1%
CC(=O)c1c(C)[nH]c(C(=O)OCc2nc3ccsc3c(=O)[nH]2)c1C | -71 | -6 | 71* | 1 | DiI quencher=-6%
Cc1nc2ccccn2c(=O)c1NC(=O)c1cccc2ccccc12 | 11 | -11 | -11 | 3
COc1ccc(Nc2nc(-c3ccccc3)nc3ccccc23)cc1 | -50 | -6 | 50 | 0
C=CC(=O)Nc1cccc(N(C)c2ccnc(Nc3ccc(N4CCN(C)CC4)cc3)n2)c1 | -5 | 46* | 5 | 6
CC(=O)Nc1ccc(S(=O)(=O)Nc2cc(C)c(-n3nc4ccccc4n3)cc2O)cc1 | -93 | -2 | 93* | 0 | DiI quencher=9.6µM*
CCN(c1ccccc1)S(=O)(=O)c1ccc(Cl)c(C(=O)NCCc2ccc(OC)cc2)c1 | -1 | -6 | 1 | 0
O=C(NNc1c(F)c(F)cc(F)c1F)C1CCN(S(=O)(=O)c2ccccc2F)CC1 | -79 | -1 | 79* | 0 | DiI quencher=-1%
c1ccc(COn2c(-c3ccccc3)nc3c2CCc2nonc2-3)cc1 | -71 | 9 | u | 0 | DiI quencher=1%
COc1cc2nc(NCC3CCCO3)n3nc(-c4cccnc4)nc3c2cc1OC (stereo not drawn) | -54 | 1 | 54 | -1
COc1ccc2c(c1)-c1nc(NC(=O)c3cccs3)sc1CC2 | -79 | 0 | 79* | 0
CC(CC(=O)NCCc1ccc(Cl)cc1)S(=O)(=O)c1ccc2c(c1)NC(=O)CO2 (stereo not drawn) | 9 | -1 | -9 | 2
COC(=O)c1scc(C)c1NC(=O)c1ccccc1F | 3 | -6 | -3 | 1
